Test [1] relates to BA production. In words: Endogenously produced BA levels in faeces, liver and serum of supplemented mice. The note with it: daily for 14 days. The test is classed as in vivo, mouse. In outline: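 Mice (WT, Nr1h4−/−, SPF, ABX) were dosed by daily oral gavage with deuterated or unlabelled conjugate (DMSO stock diluted in corn oil), 50 mg kg−1 day−1, 100 µl, for 14 days. Controls got DMSO plus corn oil. Faeces, liver and serum BAs were measured by HPLC-HRMS. Serum was extracted with 4 volumes methanol, sonicated 1 min, stirred 10 min, and spun 5,000g for 5 min. Groups were compared by Welch-corrected two-sided t-test.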

Test [2] has as its target T1, full-length human FXR protein (Homo sapiens, UniProt Q96RI1).
T1 sequence (Q96RI1 1-486): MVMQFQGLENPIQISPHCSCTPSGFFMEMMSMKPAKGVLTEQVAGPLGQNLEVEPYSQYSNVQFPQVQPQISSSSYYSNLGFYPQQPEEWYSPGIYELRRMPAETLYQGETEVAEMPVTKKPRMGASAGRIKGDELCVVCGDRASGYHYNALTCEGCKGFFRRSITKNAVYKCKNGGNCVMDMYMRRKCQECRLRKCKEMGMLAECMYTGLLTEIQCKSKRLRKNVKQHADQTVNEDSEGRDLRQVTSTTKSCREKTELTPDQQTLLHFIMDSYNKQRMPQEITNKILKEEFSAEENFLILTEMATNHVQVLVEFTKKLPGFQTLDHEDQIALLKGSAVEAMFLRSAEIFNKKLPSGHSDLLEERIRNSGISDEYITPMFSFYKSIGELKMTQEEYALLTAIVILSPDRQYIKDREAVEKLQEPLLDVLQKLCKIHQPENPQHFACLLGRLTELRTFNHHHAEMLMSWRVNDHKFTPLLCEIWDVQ
The test can be described thus: DiscoverX cell-based protein–protein interaction assay on FXR, antagonist mode. To be noted: for FXR antagonistic activity against GW4604-mediated activation (in words): tested range of concentrations.

The test system of test [3] is FXR. The note with it: cited from earlier work.
Test [4] concerns the target T2, recombinant human VNN1 (ΔN490aa truncated) (Homo sapiens, UniProt O95497).
T2 sequence (O95497 22-490 limits assumed): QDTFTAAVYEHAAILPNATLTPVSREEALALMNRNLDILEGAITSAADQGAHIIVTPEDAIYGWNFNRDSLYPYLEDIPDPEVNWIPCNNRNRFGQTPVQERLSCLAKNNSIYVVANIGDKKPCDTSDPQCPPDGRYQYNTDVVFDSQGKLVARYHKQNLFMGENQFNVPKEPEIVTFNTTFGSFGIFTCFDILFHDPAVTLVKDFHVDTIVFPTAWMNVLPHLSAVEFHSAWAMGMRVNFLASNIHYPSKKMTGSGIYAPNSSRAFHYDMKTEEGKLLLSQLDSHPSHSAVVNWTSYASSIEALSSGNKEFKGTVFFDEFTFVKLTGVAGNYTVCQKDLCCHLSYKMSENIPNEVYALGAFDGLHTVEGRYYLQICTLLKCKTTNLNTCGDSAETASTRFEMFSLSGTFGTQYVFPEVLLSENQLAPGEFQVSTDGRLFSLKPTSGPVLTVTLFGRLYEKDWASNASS
The test can be described thus: VNN1 in vitro assay with pantetheine derivatives. The test is classed as biochemical. To be noted: 0.01 μM VNN1, 37 °C, 15 min, pantothenic acid formation, n = 3, mean ± s.d. Summed up:
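Recombinant human ΔN490aa VNN1 (C-terminal His tag, in PBS pH 7.0) was mixed 1:1 with substrate (pantetheine or cholic acid–pantetheine derivative) in PBS pH 7.0. Final enzyme was 0.01 µM and final substrate 20–640 µM. Reactions ran 15 min at 37 °C and were quenched with methanol. Pantothenic acid was quantified by HPLC-HRMS (ESI+, m/z 220.1180) against a calcium pantothenate standard curve. Initial velocities were fitted to saturation kinetics; three independent assays used the same enzyme batch.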

Test [5] concerns the target T1, full-length human FXR protein. The test can be described thus: DiscoverX cell-based protein–protein interaction assay on FXR, agonist mode. To be noted: any of the tested concentrations. Summed up: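 CHO-K1 cells (mycoplasma-negative, not authenticated) expressing full-length human FXR with an SRC-derived co-activator peptide fusion. Cells were grown in charcoal-dextran-filtered serum, then given 5X sample for 3–16 h at 37 °C or room temperature. Signal came from PathHunter chemiluminescent detection (1 h, room temperature). Activity (%) was set against vehicle RLU and GW4064 maximum, with duplicates at each concentration.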

Entries after “also recorded” stand apart in the source; their conditions may differ.

`C[C@H](CCC(=O)O)[C@H]1CC[C@H]2[C@@H]3[C@H](O)C[C@@H]4C[C@H](O)CC[C@]4(C)[C@H]3CC[C@]12C` [CDCA, chenodeoxycholic acid]: the “BA levels in the liver and serum of WT and Nr1h4^−/− mice” value in test [1] is reported as “not significantly affected”. Consider `C[C@H](CCC(=O)NCCS(=O)(=O)O)[C@H]1CC[C@H]2[C@@H]3[C@@H](O)[C@@H](O)[C@@H]4C[C@H](O)CC[C@]4(C)[C@H]3CC[C@]12C` [TβMCA, Tauro-β-muricholic acid], for which the “FXR antagonistic activity against GW4604-mediated activation (in words)” value in test [2] is “did not show FXR antagonistic effects; also recorded: inactive”. For the same compound, the “FXR antagonism as previously reported” value in test [3] was “weak, mouse-specific FXR antagonist”.

As for `CC(C)(CO)[C@@H](O)C(=O)NCCC(=O)NCCS` [pantetheine], in test [4], the “Vmax, hydrolysis by VNN1” value amounted to 2.13 ± 0.37 min⁻¹. Take `CSCCNC(=O)CC[C@@H](C)[C@H]1CC[C@H]2[C@@H]3[C@@H](O)[C@@H](O)[C@@H]4C[C@H](O)CC[C@]4(C)[C@H]3CC[C@]12C` [βMCA–MCY]: the IC50 in test [2] (read-out: IC50, antagonistic activity against GW4604-mediated activation of FXR, agonist challenge GW4064 0.37 μM (EC80), CHO-K1 cells, duplicate) was found to be 104 µM. In addition, the “FXR antagonistic activity against GW4604-mediated activation (in words)” value in test [2] is on record as “strong FXR antagonistic effects”. Besides, the “FXR agonist activity (in words)” value in test [5] was “no FXR agonistic effects”.

For orientation: IC50 means the concentration needed to halve the response being measured.

(Values after paper PMC11886927 (Nature, 2025).)
